Screening data deposited in PubChem by several laboratories.
WNV NS2B-NS3 inh = blocks West Nile virus NS2B-NS3 protease activity; P06935; WNV NS2B-NS3 protease, fluorogenic substrate Ex360/Em465; hits give low values; z-score (test concentration not listed); hit rate 0.18% among 65,000; in the data active means z-score below about -3
hDAT+cocaine = human DAT dopamine uptake with cocaine, either direction | Q01959 | LLC-PK1 hDAT cells, [14C]-dopamine uptake with cocaine IC80; actives deviate in either direction | B-score at 10 µM | hit rate 1.3% among 110,000 | AID 449768;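 active means Z score or B-score, a plate-position-corrected score, falls beyond the plate's 99.7% confidence bounds, in either direction; inactive means both scores lie inside the 99.7% bounds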
Target sequence (Q01959 whole entry, looked up): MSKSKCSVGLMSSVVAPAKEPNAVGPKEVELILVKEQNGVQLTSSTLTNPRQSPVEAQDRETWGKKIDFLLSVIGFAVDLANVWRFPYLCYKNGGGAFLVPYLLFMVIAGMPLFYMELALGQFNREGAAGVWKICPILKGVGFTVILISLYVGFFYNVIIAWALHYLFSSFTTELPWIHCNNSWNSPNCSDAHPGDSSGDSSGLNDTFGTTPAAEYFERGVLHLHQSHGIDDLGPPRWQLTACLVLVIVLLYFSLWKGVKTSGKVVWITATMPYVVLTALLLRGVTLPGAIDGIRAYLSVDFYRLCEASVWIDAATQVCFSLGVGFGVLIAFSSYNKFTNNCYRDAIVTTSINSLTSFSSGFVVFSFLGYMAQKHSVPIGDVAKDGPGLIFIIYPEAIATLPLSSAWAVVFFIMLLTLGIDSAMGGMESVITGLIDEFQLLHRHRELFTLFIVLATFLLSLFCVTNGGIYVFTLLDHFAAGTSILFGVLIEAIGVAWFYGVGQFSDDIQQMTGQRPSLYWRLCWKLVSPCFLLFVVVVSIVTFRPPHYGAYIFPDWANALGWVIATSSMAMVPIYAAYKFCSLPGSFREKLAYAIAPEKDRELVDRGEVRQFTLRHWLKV
AP ELISA ortho = alternative pathway complement inhibition, orthogonal assay. Human serum alternative complement pathway, LPS-coated ELISA, C3 deposition; tested in compound mixtures. inhibition, % at 5 µM. hit rate 0.08% among 62,000. AID 1235;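 active means inhibition above 30% in each of the two pooled mixtures holding the compound, so the lower value exceeds 30%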
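Test system – human serum alternative complement pathway, C3 deposition on LPS-coated wells · Buffer or medium – diluted human serum in Mg2+-EGTA GVB++ · Compound dosing – 5 µM each compound, pools of ten, 50 µM per pool · Schedule – 1 h serum-compound exposure at 37 °C · Measured by – Anti-C3 ELISA, OD 450 nm · Read-out basis – percent inhibition of C3 deposition onto LPS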
D1 mod = allosteric modulators of human D1 dopamine receptor; HEK293 D1, CRE-luciferase, dopamine EC30 potentiation; actives deviate in either direction; hit rate 5.9% among 58,000; P21728; AID 641; B-score at 10 µM;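 active means luminescence count or its row- and column-corrected plate score outside the 99.7% band of the plate's sample wells, on either side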
Each line names hits and unclear results; the compound was inactive in the other large screens. The sample as a whole holds a higher share of hits than the screen did.

O=C(CN1CCC(n2nnc3cc(F)ccc32)CC1)Nc1ccccc1N1CCOCC1	D1 mod -3.1 (no result: AP ELISA ortho)
Cc1ccc(Cl)cc1NC(=O)c1ocnc1C	WNV NS2B-NS3 inh -3.37
O=C1c2ccccc2C(=O)C1c1ccncc1	D1 mod -3.51
Cn1c(-c2sccc2OCc2ccccc2)n[nH]c1=S	hDAT+cocaine -10 (no result: WNV NS2B-NS3 inh, AP ELISA ortho, D1 mod)
Cc1nc(-c2ccccc2)sc1C1(C)CC(c2ccc(OC(F)(F)F)cc2)=NO1 (stereo unspecified)	none (no result: WNV NS2B-NS3 inh, AP ELISA ortho, D1 mod)
COc1ccc(C(=O)c2oc3ccccc3c2N)cc1	none
CCCOc1ccc2oc(=O)c3c(c2c1)CCCN3C(=O)CN1CCN(C(=O)c2ccco2)CC1	none (no result: hDAT+cocaine)
CC(CN1CCCC(C(N)=O)C1)c1ccccc1 (stereo unspecified)	D1 mod -3.43
O=C(NC(NC(=S)Nc1cccc(Cl)c1)C(Cl)(Cl)Cl)OCc1ccccc1 (stereo unspecified)	none (no result: WNV NS2B-NS3 inh, AP ELISA ortho, D1 mod)
COc1ccc(Nc2ncnc3c2cnn3Cc2ccccc2)cc1	hDAT+cocaine 3.2 (no result: D1 mod)
Cc1cccc(NC(=O)c2cnc3ccccn3c2=O)c1	D1 mod -4.25
COc1cc2c(cc1NC(=O)CCCN1C(=O)CCC1=O)oc1ccccc12	hDAT+cocaine 2.7
COC(=O)C1=C(C)N=c2s/c(=C/c3ccoc3)c(=O)n2C1c1ccccc1 (stereo unspecified)	D1 mod -3.6
O=C(NCc1nc2ccccc2[nH]1)C1=C[C@@H](C2CCCCC2)C[C@@H](OCCCCO)O1	none (no result: WNV NS2B-NS3 inh, AP ELISA ortho, D1 mod)
O=C(COc1ccc2ccccc2c1)Nc1ccc(S(=O)(=O)N2CCCCCC2)cc1	none (no result: WNV NS2B-NS3 inh, AP ELISA ortho, D1 mod)
Cc1cc2ccccc2n1CCNC(=O)Cc1ccccc1	none (no result: WNV NS2B-NS3 inh, AP ELISA ortho, D1 mod)
Cc1ccccc1S(=O)(=O)Cc1ccc(C(=O)NCCCOC(C)C)o1	WNV NS2B-NS3 inh -5.6
CC(=O)CC1(O)C(=O)N(Cc2ccccc2)c2ccccc21 (stereo unspecified)	none (no result: WNV NS2B-NS3 inh, AP ELISA ortho, D1 mod)
CCOc1ccc(OCc2cccc(C(=O)N3CCOCC3)c2)cc1	D1 mod -6.7 (no result: hDAT+cocaine)
COc1ccc(NC(=O)CSc2nnc(-c3ccoc3C)n2CCc2ccccc2)cc1	hDAT+cocaine 4.22
CCC(C)[C@H]1CN=C(N)N1CCc1cccc(F)c1 (stereo partly specified)	none (no result: WNV NS2B-NS3 inh, AP ELISA ortho, D1 mod)
Cc1ccc(C)c(C(C)NC(=O)C2C3CCC(O3)C2C(=O)O)c1 (stereo unspecified)	none
O=C(Nc1ccc2nc(-c3ccco3)c(-c3ccco3)nc2c1)N1CCCCCC1	D1 mod -4.5
COc1ccc(C(=O)N2CCN(C3CCC(c4ccccc4)CC3)CC2)cc1OC (stereo unspecified)	D1 mod -5.1
C=CCn1c(SCC(=O)OC)nc2sc3c(c2c1=O)CCN(C)C3	WNV NS2B-NS3 inh -7.4 (no result: AP ELISA ortho, D1 mod)
O=C(O)C1=C[C@H](c2ccc(C(F)(F)F)cc2)C[C@H](OCCCCO)O1	none (no result: WNV NS2B-NS3 inh, AP ELISA ortho, D1 mod)
CC([NH2+][O-])C(C)(C)NO (stereo unspecified)	none (no result: WNV NS2B-NS3 inh, AP ELISA ortho, D1 mod)
CC(C)(C)C1CCC2(CC1)CC(=O)c1ccccc1O2 (stereo unspecified)	none (no result: WNV NS2B-NS3 inh, AP ELISA ortho, D1 mod)
Cc1ccccc1Sc1c(C#N)c(-c2ccccc2)nn1C	none (no result: WNV NS2B-NS3 inh, AP ELISA ortho, D1 mod)
CCOC(=O)c1nnc(-c2ccccc2)nc1NCc1ccccc1	none (no result: WNV NS2B-NS3 inh, AP ELISA ortho, D1 mod)
CCOC(=O)N1CCN(C(=S)Nc2cc(OC)c(OC)cc2C(=O)OC)CC1	none (no result: WNV NS2B-NS3 inh, AP ELISA ortho, D1 mod)
c1nc(NCCN2CCOCC2)c2sc3nc(N4CCOCC4)c4c(c3c2n1)CCC4	D1 mod 6.8 (no result: hDAT+cocaine)
COCCCn1c(SCC(=O)N2CC(=O)Nc3ccccc32)nnc1-c1ccoc1C	hDAT+cocaine -2.42
CCOC(=O)C1CCCN(CCC(C)c2ccccc2)C1 (stereo unspecified)	none
N=c1c2c(n(Cc3ccc(F)cc3)c3c1CCC3)CCC2	hDAT+cocaine -5.18
C#Cc1ccc([C@H]2C=C(C(=O)NCc3ccccc3)O[C@@H](OCc3ccc(CO)cc3)C2)cc1	none (no result: WNV NS2B-NS3 inh, AP ELISA ortho, D1 mod)
COC(=O)c1c(NS(C)(=O)=O)sc2c1CCCC2	none (no result: D1 mod)
CN=c1scc(C)n1/N=C/c1ccc2c(c1)OCO2	D1 mod -3.2
Cc1ccc(-c2ccc(/C=N/N3C(=O)C4C5C=CC(CC5)C4C3=O)o2)c([N+](=O)[O-])c1 (stereo unspecified)	none (no result: WNV NS2B-NS3 inh, AP ELISA ortho, D1 mod)
O=C(Nc1ccc2ccccc2c1)[C@@H]1C[C@H]1[C@@H](NP(=O)(c1ccccc1)c1ccccc1)c1ccccc1	none (no result: WNV NS2B-NS3 inh, AP ELISA ortho, D1 mod)
CS(=O)(=O)N(CC(=O)N/N=C/c1cc([N+](=O)[O-])ccc1Cl)c1ccccc1	hDAT+cocaine 1.96 (no result: WNV NS2B-NS3 inh, AP ELISA ortho, D1 mod)
c1ccc(-c2cn3nc(-c4ccccc4)sc3n2)cc1	D1 mod -8.22 (no result: hDAT+cocaine)
CCCN1C2CCCC1CC(NC(=O)c1ccc(F)cc1)C2 (stereo unspecified)	D1 mod -2.17
O=C(Cc1ccccc1)NCC(=O)N1CCCCCC1	none (no result: WNV NS2B-NS3 inh, AP ELISA ortho, D1 mod)
O=C(Nc1cccnc1)Nc1ccc(F)c(Cl)c1	hDAT+cocaine -4.3 (no result: D1 mod)
CCOc1ccc2nc(-c3ccccc3)[nH]c2c1	none
COc1ccc(-c2onc3ccc(Cl)cc23)cc1OC	D1 mod 12.8 (no result: hDAT+cocaine)
O=C(c1ccc([N+](=O)[O-])cc1)N(Cc1ccc(Cl)cc1)N1C(=O)CCCC1=O	hDAT+cocaine -6.6 (no result: WNV NS2B-NS3 inh, AP ELISA ortho, D1 mod)
Cc1cc2cc(CN(C(=O)C3CC3)C3CCCC3)c3nnnn3c2cc1C	hDAT+cocaine 2.89
Cc1ccc(-c2nc(Nc3ccccc3)n[nH]2)cc1	hDAT+cocaine -3
CCCc1nnc(N2C(=O)c3cccc4cccc(c34)C2=O)s1	none (no result: WNV NS2B-NS3 inh, AP ELISA ortho, D1 mod)
N#Cc1c(N)nc(SCc2ccccn2)c(C#N)c1-c1cccs1	none (no result: D1 mod)
CCCn1c(Nc2ccccc2C)nc2ccccc21	none (no result: WNV NS2B-NS3 inh, AP ELISA ortho, D1 mod)
O=S1(=O)CC(O)C(N2CCCCC2)C1 (stereo unspecified)	none (no result: WNV NS2B-NS3 inh, AP ELISA ortho, D1 mod)
CCCc1c(OCCCCc2nn[nH]n2)ccc(C(C)=O)c1O	none
COc1ccc(OC)c(NC(=O)CSc2nnc(Cn3nnc4ccccc43)n2C)c1	none (no result: WNV NS2B-NS3 inh, AP ELISA ortho, D1 mod)
O=S(=O)(Nc1ncnc2sc3c(c12)CCC3)c1ccc(Cl)s1	hDAT+cocaine -2.4
Brc1cccc(-c2cnc3n2CCCCC3)c1	WNV NS2B-NS3 inh -4.2, D1 mod -3.3
COc1ccc(OC)c(S(=O)(=O)NCc2cn3c(C)csc3n2)c1	none
CCCCCCn1c(N2CCC(C)CC2)nc2c1c(=O)[nH]c(=O)n2C	D1 mod 18
Cc1nn2cc(-c3ccccc3)nc2s1	D1 mod -3.88
O=C(NCCN1CCOCC1)C1(C(F)(F)F)C/C(=C\Cc2ccccc2)CCCO1 (stereo unspecified)	none (no result: WNV NS2B-NS3 inh, AP ELISA ortho, D1 mod)
COc1cc(/C=C(\C#N)C(=O)Nc2ccc(SC(F)F)cc2)cc(OC)c1OC	none (no result: WNV NS2B-NS3 inh, AP ELISA ortho, D1 mod)
CCC(C)Nc1nc(-c2cccc(OC)c2O)nc2ccccc12 (stereo unspecified)	hDAT+cocaine 3.7 (no result: AP ELISA ortho, D1 mod)
CCOC(=O)C(NC(C)=O)(Nc1cccc(F)c1)C(F)(F)F (stereo unspecified)	D1 mod -6.4
COc1ccc(C(=O)n2nc(-c3ccco3)nc2SC)cc1OC	AP ELISA ortho 102
O=C(Cn1c(=O)[nH]c2ccsc2c1=O)NC1CCCCC1	hDAT+cocaine -2.71 (no result: D1 mod)
O=C(Nc1ccccc1)[C@@H]1CC=C[C@@H]2CCN(C3CCCCC3)C(=O)[C@@H]21	none (no result: WNV NS2B-NS3 inh, AP ELISA ortho, D1 mod)
